Test results: ChEMBL document CHEMBL1126327, “Synthesis and antihypertensive activity of 3-[(substituted-carbonyl)amino]-2H-1-benzopyrans” (1992)

How the values were obtained:
Assay type in all cases: functional
[1] = system: Rattus norvegicus; experiment: Compound was evaluated for oral antihypertensive activity in spontaneously hypertensive rats at a dose of 0.1 mg/kg (po)
In short: (§1)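 Conscious spontaneously hypertensive rats (Okamoto-derived, 14-24 weeks old; systolic pressure >180 mmHg counted as hypertensive) dosed by oral needle into the esophagus as a solution or suspension in 1% w/v methylcellulose. Systolic pressure was taken by tail-cuff, each reading the mean of at least five recordings, before dosing and at intervals up to 6 h. The maximum fall was recorded.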

[2] = system: Rattus norvegicus; experiment: Oral antihypertensive activity in spontaneously hypertensive rats at a dose of 0.3 mg/kg (po); in short: as §1
[3] = system: Rattus norvegicus; experiment: Compound was evaluated for oral antihypertensive activity in spontaneously hypertensive rats at a dose of 1.0 mg/kg (po); in short: as §1
[4] = system: Rattus norvegicus; experiment: Oral antihypertensive activity in spontaneously hypertensive rats at a dose of 10 mg/kg (po); in short: as §1
[5] = system: Rattus norvegicus; experiment: Oral antihypertensive activity in spontaneously hypertensive rats at a dose of 3 mg/kg (po); in short: as §1
[6] = system: Rattus norvegicus; experiment: Oral antihypertensive activity in spontaneously hypertensive rats at a dose of 1 mg/kg (po); in short: as §1
[7] = system: Rattus norvegicus; experiment: Compound was evaluated for oral antihypertensive activity in spontaneously hypertensive rats at a dose of 1 mg/Kg (po); in short: as §1
[8] = system: Rattus norvegicus; experiment: Compound was evaluated for oral antihypertensive activity in spontaneously hypertensive rats at a dose of 10 mg/Kg (po); in short: as §1
[9] = system: Rattus norvegicus; experiment: Compound was evaluated for oral antihypertensive activity in spontaneously hypertensive rats at a dose of 3 mg/Kg (po); in short: as §1

| Structure (SMILES) | Max fall in blood pressure [2] | Max fall in blood pressure [5] | Max fall in blood pressure [6] | also measured |
| --- | --- | --- | --- | --- |
| CC(C)(C)NC(=O)N[C@@H]1C(O)c2cc(C#N)ccc2OC1(C)C (some centres not stated) | -40% |  |  | Max fall in blood pressure [1]: -19%; Max fall in blood pressure [3]: -63% |
| CC1(C)Oc2ccc(C#N)cc2C(O)[C@H]1N1CCCCC1=O (some centres not stated) |  | -20% |  | Max fall in blood pressure [4]: -16% |
| CC1(C)Oc2ccc(C#N)cc2C(O)[C@H]1NC(=O)NC1CCCCC1 (some centres not stated) |  | -14% |  |  |
| CC1(C)Oc2ccc(C#N)cc2C(O)[C@H]1NC(=O)c1ccccn1 (some centres not stated) |  | -15% | -18% |  |
| COC1c2cc(C#N)ccc2OC(C)(C)[C@@H]1NC(=O)OC(C)(C)C (some centres not stated) |  | -39% |  |  |
| CC(C)NC(=O)N[C@@H]1C(O)c2cc(C#N)ccc2OC1(C)C (some centres not stated) | -22% |  | -26% |  |
| CC1(C)Oc2ccc(C#N)cc2C(O)[C@H]1NC(=O)C1CCCCC1 (some centres not stated) |  | -9% | -11% |  |
| CCNC(=O)N[C@@H]1C(O)c2cc(C#N)ccc2OC1(C)C (some centres not stated) |  | -18% | -13% |  |
| CNC(=O)N[C@@H]1C(O)c2cc(C#N)ccc2OC1(C)C (some centres not stated) |  | -8% |  | Max fall in blood pressure [4]: -24% |
| CN(C)C(=O)N[C@@H]1C(O)c2cc(C#N)ccc2OC1(C)C (some centres not stated) |  | -27% |  |  |
| CC(C)(C)CC(=O)N[C@@H]1C(O)c2cc(C#N)ccc2OC1(C)C (some centres not stated) |  | -27% | -9% |  |
| CC1(C)Oc2ccc(C#N)cc2C(O)[C@H]1NC(=O)c1ccc(F)c(F)c1 (some centres not stated) |  | -37% | -6% |  |
| CC(C)/N=C(\S)N[C@@H]1C(O)c2cc(C#N)ccc2OC1(C)C (some centres not stated) | -49% |  |  |  |
| CC(C)(C)OC(=O)N[C@@H]1C(O)c2cc(C#N)ccc2OC1(C)C (some centres not stated) |  |  |  | Max fall in blood pressure [7]: -14%; Max fall in blood pressure [8]: -49%; Max fall in blood pressure [9]: -30% |
| CC(C)(C)NC(=O)N[C@@H]1C(O)c2cc(C(F)(F)F)ccc2OC1(C)C (some centres not stated) |  |  | -31% |  |
| CC(C)(C)C(=O)N[C@@H]1C(O)c2cc(C#N)ccc2OC1(C)C (some centres not stated) | -30% |  | -36% |  |
| CCCNC(=O)N[C@@H]1C(O)c2cc(C#N)ccc2OC1(C)C (some centres not stated) |  | -32% | -10% |  |
| CC1(C)Oc2ccc(C#N)cc2C(O)[C@H]1NC(=O)c1ccc(F)cc1 (some centres not stated) |  | -42% | -22% |  |
| CC(C)(C)OC(=O)N[C@@H]1Cc2cc(C#N)ccc2OC1(C)C |  | -26% |  | Max fall in blood pressure [4]: -30% |
| CC1(C)Oc2ccc(C#N)cc2C(O)[C@H]1NC(=O)c1ccccc1 (some centres not stated) |  | -20% |  |  |
| CC(C)(C)OC(=O)N[C@@H]1C(N)c2cc(C#N)ccc2OC1(C)C (some centres not stated) |  |  |  | Max fall in blood pressure [4]: -25% |
| CC(C)(C)NC(=O)N[C@@H]1Cc2cc(C#N)ccc2OC1(C)C | -27% |  |  |  |
| CC(C)C(=O)N[C@@H]1C(O)c2cc(C#N)ccc2OC1(C)C (some centres not stated) | -39% |  |  | Max fall in blood pressure [1]: -22% |
| CC(=O)N[C@@H]1C(O)c2cc(C#N)ccc2OC1(C)C (some centres not stated) |  | -14% |  | Max fall in blood pressure [4]: -32% |
| CC(C)(C)NC(=O)N[C@@H]1C(O)c2cc(Cl)ccc2OC1(C)C (some centres not stated) | -16% | -34% |  |  |
| CC1(C)Oc2ccc(C#N)cc2C(N2CCCC2=O)C1O (configuration not stated) [CROMAKALIM] | -39% |  | -47% | Max fall in blood pressure [1]: -13% |
